Sampled rows, rich in hits. Any-hit rate of the full collection: about 3.9%.
Gli-Sufu block = blocks Gli-Sufu signaling in a luciferase reporter; actives 0.74% (n = 340,000); inhibition, % at 5 µM; Sufu-KO-LIGHT fibroblasts, Gli luciferase reporter luminescence;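 active means inhibition above about 55%, limit read from the data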;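 further: 0% = DMSO-treated cells and 100% = wells with medium but no cells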
UPR XBP1 act = activators of adaptive arm of unfolded protein response (XBP1) | CHO-XBP1 luciferase reporter, IRE1-XBP1 UPR activation, luminescence; percent of tunicamycin response, DMSO as zero | activation, % at 20 µM | actives 0.33% (n = 330,000) | AID 463104;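 active means versus positive control, 20 µM dose yields 30% or more activation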;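 further: 100% = tunicamycin at 10 µg/mL and 0% = DMSO only wells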
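Material – CHO cell line with stable XBP1 luciferase reporter · Buffer or medium – F12 plus 10% FBS · Compound – single point, 20 µM final compound, 1% DMSO · Schedule – 16-18 h cell attachment at 37 °C, then 6 h compound exposure · Signal – Steady-Glo luminescence read · Benchmarks – high control tunicamycin 10 µg/mL final, low control DMSO vehicle only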
697 NFkB inh = lowers PMA/ionomycin-induced NF-kB signal in 697 B cells; actives 0.33% (n = 330,000); inhibition, % at 4 µM; 697 B-cell NF-kB luciferase reporter, 16 h; AID 435022; in the data active means inhibition above about 35%
CHOP inh = inhibitors of CHOP induction in ER stress response. CHO-K1 CHOP-promoter luciferase, tunicamycin-induced, 15-18 h. actives 3.8% (n = 220,000). inhibition, % at 10 µM. AID 2732;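 active means compounds that reduced the stress-induced luciferase reporter signal by more than about 70% of percent inhibition, limit read from the data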;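 further: 0% = tunicamycin plus vehicle and 100% = wells without tunicamycin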
UPR CHOP act = activators of apoptotic arm of unfolded protein response (CHOP); actives 0.34% (n = 330,000); CHO-CHOP luciferase reporter, UPR activation, luminescence; percent of tunicamycin response over DMSO baseline; activation, % at 10 µM;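 active means at 10 µM dose, activation of 40% or more, normalized to positive control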;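 further: 100% = tunicamycin at 10 µg/mL and 0% = DMSO alone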
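System: CHO-CHOP luciferase reporter cell line; amount: 500 cells/well; buffer or medium: F12 medium containing 10% fetal bovine serum; incubation: 6 h compound exposure at 37 °C after overnight seeding; measured by: luciferase luminescence after 10 min with Steady-Glo reagent; evaluation: % reporter activation, DMSO baseline versus tunicamycin full activation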
Jurkat NFkB inh = inhibitors of the PMA/ionomycin-induced NF-kB reporter in Jurkat cells; AID 435003; inhibition, % at 4 µM; actives 0.53% (n = 330,000); PMA/ionomycin-induced NF-kB luciferase reporter, luminescence; in the data active means inhibition above about 50%
CHOP UPR conf = confirmation of apoptotic unfolded protein response (CHOP) activators; shares compounds with UPR CHOP act; CHO-CHOP cells, CHOP-luciferase reporter luminescence; percent of tunicamycin response, DMSO as zero; activation, % at 10 µM; actives 64% (n = 1,000); in the data active means activation above about 33%;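 further: 0% = DMSO wells and 100% = tunicamycin 10 µg/mL wells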
XBP1 UPR conf = adaptive UPR (XBP1) activation, confirmed; shares compounds with UPR XBP1 act; CHO-XBP1 IRE1-XBP1 luciferase reporter, luminescence; activation, % at 20 µM; actives 63% (n = 1,000); AID 485299;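 active means reporter signal at least 30% of the positive control's activation in two or more of four replicate wells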;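 further: plate controls were DMSO negative control for no effect and tunicamycin 10 µg/mL positive control for full effect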
Gli antag conf = confirmation of Gli-SUFU pathway antagonists. shares compounds with Gli-Sufu block. Sufu-KO-LIGHT cells, Gli luciferase reporter, luminescence. inhibition, % at 5 µM. actives 40% (n = 2,500);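 active means mean inhibition at 5 µM reaching about 45%, limit read from the data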;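 further: plate controls were DMSO-treated cells for no effect and wells lacking cells for full effect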
SufuKO cytotox = cytotoxicity counter-screen for Gli-SUFU antagonists | shares compounds with Gli-Sufu block | Sufu-KO-LIGHT cells cytotoxicity, ATP luminescence | cytotoxicity, % at 5 µM | actives 32% (n = 2,500);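 active means mean cytotoxicity at 5 µM above about 25%, limit read from the data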;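 further: cells exposed to compound overnight for roughly 16 to 18 hours; plate controls were DMSO wells with cells for no effect and medium without cells for full effect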
Wnt3a counter = Wnt3a reporter inhibition counter-screen. shares compounds with Gli-Sufu block. Wnt-LIGHT cells, Wnt3a-driven luciferase reporter, luminescence. inhibition, % at 6.25 µM. actives 20% (n = 2,500). AID 651995;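 active means mean inhibition above about 25%, limit read from the data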
* marks the source's active call; other numbers are inactive results; · = not tested or not shown.

SMILES | Gli-Sufu block | UPR XBP1 act | 697 NFkB inh | CHOP inh | UPR CHOP act | Jurkat NFkB inh | CHOP UPR conf | XBP1 UPR conf | others
C=CCn1nc([N+](=O)[O-])nc1Sc1cccc2cccnc12 | 68* | 14 | -17 | 88* | 168* | 10 | 230* | · | Gli antag conf=48*;SufuKO cytotox=15;Wnt3a counter=-93
COc1ccc(C)cc1-n1nnnc1SCc1cc(=O)n2cc(C)ccc2n1 | 58* | 0 | -32 | 44 | 3 | 41 | · | · | Gli antag conf=57*;SufuKO cytotox=37*;Wnt3a counter=6
c1ccc2c(c1)ccc1ccccc12 | 1 | 1 | 9 | · | 2 | -9 | · | ·
CCOc1ccc(OCCOC(=O)CNC(=O)c2ccc(Cl)cc2Cl)cc1 | -14 | -1 | 5 | · | -2 | -9 | · | ·
COC(=O)c1ccc(-n2c(C)cc(C(=O)CCl)c2C)cc1 | 2 | 74* | 24 | 90* | 502* | -5 | 268* | 16
O=C(O)c1cc2nc(C3CC3)cc(C(F)(F)F)n2n1 | 56* | -2 | 12 | -15 | 1 | 5 | · | · | Gli antag conf=15;SufuKO cytotox=-10;Wnt3a counter=10
Cc1cc(Cl)ccc1OCC(=O)OCC(=O)NC1CCS(=O)(=O)C1 (stereo not drawn) | 9 | -1 | 0 | · | 2 | -6 | · | ·
O=C(O)/C=C/C(=O)Nc1ccc(S(=O)(=O)Nc2nccs2)cc1 | -34 | -4 | 11 | · | 0 | -7 | · | ·
CC(C)=CC(=O)N1CCCC(N2CCN(c3ccc(F)cc3)CC2)C1 (stereo not drawn) | -4 | 1 | 5 | · | 1 | -1 | · | ·
COc1ccc(-c2cc(-c3ccccc3)c(C#N)c(S(C)(=O)=O)n2)cc1 | -7 | 45* | 30 | -74 | 103* | 8 | 119* | 99*
CN1CCN(c2cc(=O)n(C3CCCCC3)c(=O)[nH]2)CC1 | -1 | 2 | -9 | 9 | 1 | 0 | · | ·
CCOC(=O)/C(=C\c1ccccc1)C(=O)c1cc(C(C)=O)c(Nc2ccccc2)s1 | 11 | 60* | 0 | · | 139* | 20 | 191* | 41*
C/C(CC(C)(C)C1CCCCC1)=N\NC(N)=S | 36 | 69* | 18 | -3 | 72* | 30 | 43* | 31*
CN1CCC(=C2c3ccccc3CC(=O)c3sccc32)CC1 | 10 | -10 | -6 | 52 | 1 | -2 | · | · | Gli antag conf=24;SufuKO cytotox=5;Wnt3a counter=7
Cc1ccc(NCC(=O)Nc2cccc(S(=O)(=O)N(C)C)c2)cc1S(=O)(=O)N1CCCCCC1 | 51 | -1 | -63 | · | 0 | 12 | · | · | Gli antag conf=41;SufuKO cytotox=25;Wnt3a counter=-7
COCc1ccc(O)c2ncccc12 | 2 | 37* | 5 | 82* | 43* | 25 | 73* | ·
Cc1ccc(CNc2ncnc3c2cnn3C2CCCCO2)cc1 (stereo not drawn) | 0 | · | · | · | · | · | · | ·
Cc1cc(NC(=O)CSc2nc(C3CC3)nc3sc4c(c23)CCC(C)C4)no1 (stereo not drawn) | -37 | 65* | -115 | · | 51* | -47 | 4 | 4
NCCc1c(-c2ccccc2)n(-c2ccccc2)c2ccccc12 | 18 | 38* | 2 | -9 | 4 | 45 | · | 84*
O=C(CSC(=S)N1CCCC1)c1cc(Br)cc(Br)c1O | 85* | 9 | -30 | -52 | 71* | 6 | 45* | · | Gli antag conf=9;SufuKO cytotox=9;Wnt3a counter=-29
C=CCOc1ccc2cccc(/C=N/NC(=O)c3cc4cc([N+](=O)[O-])ccc4s3)c2c1 | -4 | 47* | -19 | 52 | 55* | -12 | 32 | 45*
O=C(/C(=C\c1ccccc1)c1nc2ccccc2[nH]1)c1ccc(Cl)cc1 | -36 | 53* | -123 | 87* | 104* | -80 | 267* | 8
CCOCCCNC(=O)c1cc(Nc2ccc(OC)cc2OC)nc2ccccc12 | 4 | -5 | 0 | · | -1 | 12 | · | ·
Oc1ccc(/C=N/Nc2nc(N3CCCC3)nc(N3CCCC3)n2)cc1O | 64* | 67* | -1 | -126 | 257* | 3 | 180* | 44* | Gli antag conf=51*;SufuKO cytotox=23;Wnt3a counter=83*
Cc1ccc(-c2nn(-c3ccccc3)cc2C2CC(c3ccccc3)=NN2C(=O)CCC(=O)O)cc1 (stereo not drawn) | -1 | -3 | 4 | 24 | 0 | 0 | · | ·
SMILES | Gli-Sufu block | UPR XBP1 act | 697 NFkB inh | CHOP inh | UPR CHOP act | Jurkat NFkB inh | CHOP UPR conf | XBP1 UPR conf | others
COc1ccc(Br)cc1/C=C(\C(=O)O)c1ccc(S(=O)(=O)N2CCCCC2)s1 | 1 | 0 | 8 | · | -2 | 9 | · | ·
O=C(Cn1c(-c2ccccc2)c[n+]2ccsc12)c1ccc(Br)cc1 | 50 | -3 | -33 | -24 | 0 | -23 | · | · | Gli antag conf=45*;SufuKO cytotox=17;Wnt3a counter=-31
CC(Sc1nnc(C2CC2)n1C1CC1)C(=O)NC1(C#N)CCCCC1 (stereo not drawn) | 15 | -4 | 19 | · | 1 | 1 | · | ·
Cc1c(NC(=S)NC(=O)c2ccccc2)c(=O)n(-c2ccccc2)n1C | 1 | -2 | 3 | · | 3 | 7 | · | ·
CN1/C(=C\C(=O)COC(=O)c2ccc(O)c(O)c2)C(C)(C)c2ccccc21 | 65* | 41* | -24 | 42 | 96* | 21 | 81* | 33* | Gli antag conf=64*;SufuKO cytotox=26*;Wnt3a counter=75*
CCC(Cc1ccccc1)NS(=O)(=O)c1ccc2c(c1)NC(=O)C(C)S2 (stereo not drawn) | -9 | -3 | -26 | · | 0 | -5 | · | ·
CN(C)c1ccc(/C=N/NC(=O)CCCO)cc1 | -13 | 0 | -12 | -18 | 3 | -2 | · | ·
O=C(Nc1nc(-c2ccc3ccccc3c2)cs1)c1ccc(N2C(=O)CCC2=O)cc1 | -4 | 45* | -33 | 42 | 76* | -5 | 56* | 47*
CC1(C)CC(=O)C2=C(C1)Oc1nc3ccccc3cc1C2C(C#N)C#N (stereo not drawn) | 33 | -5 | -3 | 63 | 63* | 16 | 34* | ·

Bioassay records: PubChem, several laboratories
